Experimental data: ChEMBL document CHEMBL4837261, “Optimization of TopoIV Potency, ADMET Properties, and hERG Inhibition of 5-Amino-1,3-dioxane-Linked Novel Bacterial Topoisomerase Inhibitors: Identification of a Lead with In Vivo Efficacy against MRSA” (J Med Chem, 2021)
Converted amounts (≈) assume the structure as drawn.

How the values were obtained:
[1] = test system: Enterococcus faecalis; test: Antibacterial activity against vancomycin-resistant Enterococcus faecalis by CLSI method; type: functional
[2] = Metabolic stability in CD1 mouse microsomes assessed as half life; type: ADME, Microsome
[3] = biological target: Sodium channel protein type 5 subunit alpha (Homo sapiens, UniProt Q14524); test: Activation of recombinant human Nav1.5 late expressed in human HEK293 cells assessed as activation of late current at 100 uM by automated Qpatch clamp assay relative to control; type: ADME, cell-based; conditions: hek293, 100 µM
[4] = biological target: CYP2C9 (Homo sapiens, UniProt P11712); test: Inhibition of CYP2C9 (unknown origin) at 10 uM relative to control; type: ADME
[5] = Permeability of the compound from apical to basolateral side in human Caco-2 cells; type: ADME, cell-based; conditions: read-out: permeability
[6] = test system: Staphylococcus aureus; test: Antibacterial activity against Staphylococcus aureus 3527 by CLSI method; type: functional
[7] = biological target: CYP2D6 (Homo sapiens, UniProt P10635); test: Inhibition of CYP2D6 (unknown origin) at 10 uM relative to control; type: ADME
[8] = test system: Klebsiella pneumoniae; test: Antibacterial activity against Klebsiella pneumoniae isolates by CLSI method; type: functional
[9] = test system: HepaRG; test: Cytotoxicity against human HepaRG cells at 100 uM by ATP depletion assay; type: cell-based
Method in brief: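 An ATP depletion read-out in HepaRG cells gave cytotoxicity across 0.01–100 μM, reported as % cytotoxicity at 100 μM.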

[10] = test system: Staphylococcus aureus; test: Antibacterial activity against Staphylococcus aureus ATCC 29213 by CLSI method; type: functional
[11] = biological target: Nav1.5 (Homo sapiens, UniProt Q14524); test: Inhibition of recombinant human Nav1.5 expressed in human HEK293 cells at 100 uM measured at peak current by automated Qpatch clamp assay relative to control; type: ADME, cell-based; conditions: HEK293 cells expressing recombinant human Nav1.5
[12] = biological target: 5-hydroxytryptamine receptor 2B (Homo sapiens) (UniProt P41595); test: Displacement of [3H]Lysergic acid diethylamide from human recombinant 5HT2B receptor expressed in CHO-K1 cells at 100 uM by radioligand binding assay; type: cell-based
[13] = test system: HeLa; test: Cytotoxicity against human HeLa cells; type: cell-based
Method in brief: (§1)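 THP-1, HepG2 and HeLa cells were exposed to compound from 128 to 0.0625 μg/mL. IC50 was obtained by nonlinear regression of the inhibition curves.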

[14] = biological target: CYP2C19 (Homo sapiens, UniProt P33261); test: Inhibition of CYP2C19 (unknown origin) at 10 uM relative to control; type: ADME
[15] = Half life in ICR (CD-1) mouse at 10 mg/kg, iv measured up to 1440 mins by LC-MS/MS analysis; type: ADME, organism-based; conditions: in vivo
Method in brief: (§2)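 Male ICR (CD-1) mice, 22 ± 2 g, given the free base in DMSO/Solutol HS-15/0.9% NaCl (5/5/90, v/v/v), IV at 10 mg/kg or PO at 50 mg/kg; 24 mice per route, three per timepoint. Plasma was taken by cardiac puncture at 3–1440 min (IV) or 10–1440 min (PO), measured by LC-MS/MS, and parameters were derived by noncompartmental analysis.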

[16] = test system: Enterococcus faecium; test: Antibacterial activity against vancomycin-resistant Enterococcus faecium by CLSI method; type: functional
[17] = biological target: Cytochrome P450 2C8 (Homo sapiens, UniProt P10632); test: Inhibition of CYP2C8 (unknown origin); type: ADME
[18] = test system: Staphylococcus aureus; test: Antibacterial activity against Staphylococcus aureus harbouring GyrA D83N mutant by CLSI method; type: functional
[19] = Volume of distribution at steady state in ICR (CD-1) mouse at 10 mg/kg, iv measured up to 1440 mins by LC-MS/MS analysis; type: ADME, organism-based; conditions: in vivo, read-out: Vdss
Method in brief: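 Male ICR (CD-1) mice, 22 ± 2 g, given free base in DMSO/Solutol HS-15/0.9% NaCl (5/5/90) at 50 mg/kg PO or 10 mg/kg IV. Three mice per timepoint, 8 timepoints. Plasma taken by cardiac puncture at 10–1440 min (PO) or 3–1440 min (IV). Measured by LC-MS/MS, with parameters from noncompartmental analysis.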

[20] = Metabolic stability in human microsomes assessed as half life; type: ADME, Microsome
Method in brief: (§3)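 Run at RTI International. Covers plasma protein binding (mouse, human; percent free), CACO-2 permeability and efflux, and microsomal stability (mouse and human microsomes) giving half-life.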

[21] = biological target: Cav1.2 (Homo sapiens, UniProt Q13936); test: Inhibition of recombinant human Cav1.2 expressed in human HEK293 cells at 100 uM measured at peak current by automated Qpatch clamp assay relative to control; type: ADME, cell-based; conditions: HEK293 cells expressing recombinant human Cav1.2
[22] = Kinetic solubility of the compound at pH 7.4 buffer; type: physicochemical; conditions: read-out: Kinetic_solubility
Method in brief: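 Kinetic aqueous solubility was measured in buffer at pH 7.4.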

[23] = test system: THP-1; test: Cytotoxicity against human THP-1 cells; type: cell-based; method in brief: as §1
[24] = biological target: DNA gyrase (Staphylococcus aureus, UniProt P0A0K8+P20831, D83N); test: Inhibition of Staphylococcus aureus DNA Gyrase D83N mutant assessed as reduction in supercoiling pBR322 DNA by measuring relaxation by bromophenol blue staining based TAE gel method
[25] = test system: HepG2; test: Cytotoxicity against human HepG2 cells; type: cell-based; method in brief: as §1
[26] = test system: Pseudomonas aeruginosa; test: Antibacterial activity against Pseudomonas aeruginosa isolates by CLSI method; type: functional
[27] = Permeability of the compound from basolateral to apical side in human Caco-2 cells; type: ADME, cell-based; conditions: read-out: permeability; method in brief: as §3
[28] = biological target: DNA gyrase (Staphylococcus aureus) (UniProt P0A0K8+P20831); test: Inhibition of Staphylococcus aureus DNA Gyrase assessed as reduction in supercoiling pBR322 DNA by measuring induction of double strand breaks by ethidium bromide staining based agarose gel electrophoresis; type: protein-complex assay; conditions: dose 1-100 µM
Method in brief: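 Gyrase-mediated cleavage of negatively supercoiled pBR322 ran for 30 min at 37 °C with compound at 0.5–200 μM. Single- and double-strand break products were quantified from gel lane fluorescence, corrected for differential emission of supercoiled versus linear DNA.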

[29] = biological target: Cytochrome P450 2D6 (Homo sapiens, UniProt P10635); test: Inhibition of CYP2D6 (unknown origin); type: ADME
[30] = test system: Staphylococcus aureus; test: Antibacterial activity against cystic fibrosis isolate Staphylococcus aureus by CLSI method; type: functional
[31] = biological target: Cytochrome P450 1A2 (Homo sapiens, UniProt P05177); test: Inhibition of CYP1A2 (unknown origin); type: ADME
[32] = biological target: Acetylcholinesterase (Homo sapiens) (UniProt P22303); test: Inhibition of human recombinant acetylcholinesterase receptor expressed in HEK293 cells at 100 uM by spectrophotometry; type: cell-based
[33] = AUClast in ICR (CD-1) mouse at 50 mg/kg, po measured up to 1440 mins by LC-MS/MS analysis; type: ADME, organism-based; parameters: route oral, dose 50 mg/kg, time <=1440; conditions: in vivo; method in brief: as §2
[34] = biological target: Cytochrome P450 2C9 (Homo sapiens, UniProt P11712); test: Inhibition of CYP2C9 (unknown origin); type: ADME
[35] = biological target: Cytochrome P450 2C19 (Homo sapiens, UniProt P33261); test: Inhibition of CYP2C19 (unknown origin); type: ADME
[36] = Growth inhibition of human K/VP.5 cells incubated for 48 hrs by NBTI cell counting analysis; type: functional; conditions: K562, 48 h

Sequence of 5-hydroxytryptamine receptor 2B (Homo sapiens) (P41595 whole entry): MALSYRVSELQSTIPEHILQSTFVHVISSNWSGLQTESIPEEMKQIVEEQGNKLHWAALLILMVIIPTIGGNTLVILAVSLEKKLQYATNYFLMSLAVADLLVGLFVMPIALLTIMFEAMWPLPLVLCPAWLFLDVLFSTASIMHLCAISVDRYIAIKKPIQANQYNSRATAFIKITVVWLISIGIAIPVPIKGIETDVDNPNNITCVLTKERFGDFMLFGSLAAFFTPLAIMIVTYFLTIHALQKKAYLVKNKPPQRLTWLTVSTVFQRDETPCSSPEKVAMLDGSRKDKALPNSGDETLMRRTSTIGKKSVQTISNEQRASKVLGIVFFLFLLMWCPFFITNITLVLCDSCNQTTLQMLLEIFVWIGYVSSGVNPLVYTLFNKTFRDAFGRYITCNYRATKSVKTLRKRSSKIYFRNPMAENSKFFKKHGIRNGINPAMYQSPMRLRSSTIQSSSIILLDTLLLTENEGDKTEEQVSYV
Sequence of Cytochrome P450 2C8 (P10632 whole entry): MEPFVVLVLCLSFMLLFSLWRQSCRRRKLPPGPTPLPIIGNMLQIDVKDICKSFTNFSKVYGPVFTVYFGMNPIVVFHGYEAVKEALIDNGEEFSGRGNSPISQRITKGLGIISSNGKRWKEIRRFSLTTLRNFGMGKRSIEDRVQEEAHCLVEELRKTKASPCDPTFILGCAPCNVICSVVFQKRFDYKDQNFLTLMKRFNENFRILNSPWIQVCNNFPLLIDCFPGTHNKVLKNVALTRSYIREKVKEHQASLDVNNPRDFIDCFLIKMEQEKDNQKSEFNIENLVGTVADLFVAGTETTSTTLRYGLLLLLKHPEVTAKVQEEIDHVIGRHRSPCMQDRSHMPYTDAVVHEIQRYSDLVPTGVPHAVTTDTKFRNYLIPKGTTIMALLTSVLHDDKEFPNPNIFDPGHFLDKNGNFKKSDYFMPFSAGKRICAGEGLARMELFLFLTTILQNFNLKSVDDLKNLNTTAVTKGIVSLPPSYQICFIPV
Sequence of CYP2C19 (P33261 whole entry): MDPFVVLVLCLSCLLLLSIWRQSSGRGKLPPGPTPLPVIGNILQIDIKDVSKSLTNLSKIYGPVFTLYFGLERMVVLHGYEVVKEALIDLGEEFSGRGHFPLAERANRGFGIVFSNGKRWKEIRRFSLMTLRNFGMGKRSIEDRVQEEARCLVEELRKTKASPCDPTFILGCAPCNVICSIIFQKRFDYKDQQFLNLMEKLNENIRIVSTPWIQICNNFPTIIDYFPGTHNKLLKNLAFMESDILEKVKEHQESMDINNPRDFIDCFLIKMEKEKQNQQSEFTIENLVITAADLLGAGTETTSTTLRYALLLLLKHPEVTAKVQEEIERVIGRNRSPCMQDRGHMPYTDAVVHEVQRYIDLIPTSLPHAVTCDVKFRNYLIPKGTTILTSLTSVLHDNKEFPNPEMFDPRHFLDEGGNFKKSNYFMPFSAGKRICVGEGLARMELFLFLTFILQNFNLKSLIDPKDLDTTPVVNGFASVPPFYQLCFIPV
Sequence of Cytochrome P450 2C19 (P33261 whole entry): as above
Sequence of Cytochrome P450 2C9 (P11712 whole entry): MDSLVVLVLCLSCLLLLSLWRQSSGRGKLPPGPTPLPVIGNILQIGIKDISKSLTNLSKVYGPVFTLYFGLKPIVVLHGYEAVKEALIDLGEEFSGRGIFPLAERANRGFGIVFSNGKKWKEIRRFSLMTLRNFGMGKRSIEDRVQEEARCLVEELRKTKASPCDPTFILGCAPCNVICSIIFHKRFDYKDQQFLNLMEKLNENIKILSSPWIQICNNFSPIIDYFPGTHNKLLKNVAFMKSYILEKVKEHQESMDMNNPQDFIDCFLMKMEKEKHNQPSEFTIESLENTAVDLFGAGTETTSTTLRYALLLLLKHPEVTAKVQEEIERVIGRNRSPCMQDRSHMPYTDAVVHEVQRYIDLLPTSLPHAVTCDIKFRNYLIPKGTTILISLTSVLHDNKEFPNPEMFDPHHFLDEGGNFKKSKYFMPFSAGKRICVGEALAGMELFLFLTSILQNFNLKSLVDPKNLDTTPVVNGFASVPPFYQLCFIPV
Sequence of CYP2C9 (P11712 whole entry): as above
Sequence of Cytochrome P450 1A2 (P05177 whole entry): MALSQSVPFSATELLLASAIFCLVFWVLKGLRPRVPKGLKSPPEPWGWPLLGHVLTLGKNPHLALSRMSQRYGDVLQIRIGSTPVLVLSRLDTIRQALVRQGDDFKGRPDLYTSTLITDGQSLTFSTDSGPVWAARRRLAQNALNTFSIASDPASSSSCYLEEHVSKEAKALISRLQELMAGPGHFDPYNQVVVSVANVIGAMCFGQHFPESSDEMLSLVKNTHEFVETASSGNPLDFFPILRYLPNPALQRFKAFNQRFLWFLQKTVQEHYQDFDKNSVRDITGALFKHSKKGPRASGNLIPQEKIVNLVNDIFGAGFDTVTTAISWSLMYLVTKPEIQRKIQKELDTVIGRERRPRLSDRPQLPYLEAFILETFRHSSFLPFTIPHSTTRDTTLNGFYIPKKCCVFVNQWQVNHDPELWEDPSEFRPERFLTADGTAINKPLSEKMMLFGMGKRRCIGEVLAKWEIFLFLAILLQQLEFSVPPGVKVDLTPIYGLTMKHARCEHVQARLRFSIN
Sequence of Acetylcholinesterase (Homo sapiens) (P22303 whole entry): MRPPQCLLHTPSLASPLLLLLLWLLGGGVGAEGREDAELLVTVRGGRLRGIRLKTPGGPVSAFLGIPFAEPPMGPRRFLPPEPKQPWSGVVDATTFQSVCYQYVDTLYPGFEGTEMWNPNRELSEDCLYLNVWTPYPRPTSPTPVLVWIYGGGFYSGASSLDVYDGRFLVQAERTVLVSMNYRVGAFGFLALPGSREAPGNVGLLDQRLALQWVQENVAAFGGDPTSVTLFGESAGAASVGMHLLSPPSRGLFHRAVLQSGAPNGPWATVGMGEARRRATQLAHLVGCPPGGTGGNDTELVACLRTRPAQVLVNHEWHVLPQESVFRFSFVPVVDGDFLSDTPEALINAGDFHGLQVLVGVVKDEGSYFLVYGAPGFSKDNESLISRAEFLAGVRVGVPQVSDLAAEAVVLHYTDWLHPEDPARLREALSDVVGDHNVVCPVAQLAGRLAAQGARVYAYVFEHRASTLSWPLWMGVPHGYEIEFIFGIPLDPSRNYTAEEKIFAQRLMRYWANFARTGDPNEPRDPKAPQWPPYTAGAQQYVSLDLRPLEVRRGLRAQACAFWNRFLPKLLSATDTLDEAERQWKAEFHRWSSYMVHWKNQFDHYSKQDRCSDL
Sequence of CYP2D6 (P10635 whole entry): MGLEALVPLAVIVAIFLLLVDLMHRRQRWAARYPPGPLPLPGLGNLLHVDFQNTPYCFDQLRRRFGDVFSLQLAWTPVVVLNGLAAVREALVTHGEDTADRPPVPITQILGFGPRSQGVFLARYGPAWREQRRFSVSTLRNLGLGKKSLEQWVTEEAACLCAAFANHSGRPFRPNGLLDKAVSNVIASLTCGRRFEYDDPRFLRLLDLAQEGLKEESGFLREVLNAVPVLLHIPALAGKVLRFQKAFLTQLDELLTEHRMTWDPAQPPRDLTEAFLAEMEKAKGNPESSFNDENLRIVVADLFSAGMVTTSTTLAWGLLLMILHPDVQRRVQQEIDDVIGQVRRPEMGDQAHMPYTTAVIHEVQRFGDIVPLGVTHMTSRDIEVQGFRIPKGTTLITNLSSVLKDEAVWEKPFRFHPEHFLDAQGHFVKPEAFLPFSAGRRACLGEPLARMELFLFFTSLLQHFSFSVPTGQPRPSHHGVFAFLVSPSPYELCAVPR
Sequence of Cytochrome P450 2D6 (P10635 whole entry): as above

COc1ccc2ncc(F)c(C[C@H](O)[C@H]3OC[C@H](NCc4cc5c(nn4)OCCS5)CO3)c2n1
MIC50 [1]: 0.25 µg/mL (≈ 0.511 µM) | MIC90 [1]: 1 µg/mL (≈ 2.04 µM) | half-life [2]: 52 min | Activity [3]: < 25% | inhibition at 10 µM [4]: > 50% | Papp A→B [5]: 5.68 ×10⁻⁶ cm/s | MIC [6]: 0.25 µg/mL (≈ 0.511 µM) | inhibition at 10 µM [7]: > 50% | MIC50 [8]: > 64 µg/mL | Activity [9]: 12% | MIC [10]: 0.125 µg/mL (≈ 0.255 µM) | inhibition at 100 µM [11]: < 25% | inhibition [12]: > 45% | IC50 [13]: > 125 µM | inhibition at 10 µM [14]: > 50% | half-life [15]: 38 min | MIC50 [16]: 0.25 µg/mL (≈ 0.511 µM) | MIC90 [16]: 1 µg/mL (≈ 2.04 µM) | IC50 [17]: > 10 µM | MIC [18]: 4 µg/mL (≈ 8.17 µM) | Vd [19]: 1 L/kg | half-life [20]: 94 min | inhibition at 100 µM [21]: < 25% | solubility kinetic [22]: 61.4 µM (≈ 30.1 µg/mL) | IC50 [23]: > 125 µM | IC50 [24]: 15 µM | IC50 [25]: > 125 µM | MIC50 [26]: > 64 µg/mL | Papp B→A [27]: 81.2 ×10⁻⁶ cm/s | Activity [28]: Dose-Dependent Effect | IC50 [29]: > 10 µM | MIC [30]: 0.125 µg/mL (≈ 0.255 µM) | IC50 [31]: > 10 µM | inhibition [32]: > 45% | AUC(0-t) at 24 h [33]: 5910 ng·h/mL | IC50 [34]: > 10 µM | IC50 [35]: > 10 µM | IC50 [36]: 202 µM
